Article PMC5680101 (The journal of physical chemistry. B, 2017)

Legend:
[1] = target: T1, SELENOK U92C (Homo sapiens, UniProt Q9Y6D0, U92C); assay: steady-state FP anisotropy, DDM desolvation of SELENOK U92C; assay type: binding; details: solubilized in 1.3 mM DDM
T1 sequence (Q9Y6D0 2-94 U92C): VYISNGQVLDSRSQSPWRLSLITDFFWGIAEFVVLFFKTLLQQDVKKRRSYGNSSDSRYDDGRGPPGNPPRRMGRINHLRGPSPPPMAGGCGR
How it was run: (§1)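 Human proteins expressed as MBP fusions and purified in 1.3 mM DDM, which was the starting detergent concentration. Each was labelled with Texas Red C2 maleimide on its single accessible cysteine (C92 in SELENOK, C174 in SELENOS). Samples were diluted in wells with DDM buffers to 200 nM protein in 200 mM NaCl, 50 mM HEPES pH 7.4, 24°C. FP read at […] after 15 min equilibration; 24 h endpoints at 4°C. rmin extrapolated to lowest DDM.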

[2] = in water; ref Anatrace, [29], [63]; cited from earlier work
[3] = target: α-helical proteins; assay: FP anisotropy, DDM proteomicelles of the α-helical proteins; assay type: binding, Homo sapiens; details: 200 mM NaCl, 50 mM HEPES, pH 7.4, 24°C
How it was run: as §1

[4] = target: T2, SELENOS U188S (Homo sapiens, UniProt Q9BQE4); assay: steady-state FP anisotropy, DDM desolvation of SELENOS U188S; assay type: binding; details: solubilized in 1.3 mM DDM
T2 sequence (Q9BQE4 with tags, fused parts or gaps): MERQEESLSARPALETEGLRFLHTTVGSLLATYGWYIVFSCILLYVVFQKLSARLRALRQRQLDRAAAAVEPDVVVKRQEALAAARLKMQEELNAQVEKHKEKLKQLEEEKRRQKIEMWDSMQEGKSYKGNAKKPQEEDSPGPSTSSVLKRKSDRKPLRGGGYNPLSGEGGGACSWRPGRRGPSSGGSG
How it was run: as §1

[5] = target: FhuA ΔC/Δ5L_25N (Escherichia coli, UniProt P06971); assay type: binding, E. coli; details: for rmax: maximum anisotropy at detergent concentrations above the CMC; for rmax / rmin: 200 mM NaCl, 50 mM HEPES, pH 7.4; for rmin: minimum anisotropy, extrapolated for the lowest detergent concentration; for Dr fast: rotational diffusion coefficient under desolvation conditions; for Dr slow: rotational diffusion coefficient under solvation conditions
Sequence of FhuA ΔC/Δ5L_25N (P06971 194-747, stated change not applied): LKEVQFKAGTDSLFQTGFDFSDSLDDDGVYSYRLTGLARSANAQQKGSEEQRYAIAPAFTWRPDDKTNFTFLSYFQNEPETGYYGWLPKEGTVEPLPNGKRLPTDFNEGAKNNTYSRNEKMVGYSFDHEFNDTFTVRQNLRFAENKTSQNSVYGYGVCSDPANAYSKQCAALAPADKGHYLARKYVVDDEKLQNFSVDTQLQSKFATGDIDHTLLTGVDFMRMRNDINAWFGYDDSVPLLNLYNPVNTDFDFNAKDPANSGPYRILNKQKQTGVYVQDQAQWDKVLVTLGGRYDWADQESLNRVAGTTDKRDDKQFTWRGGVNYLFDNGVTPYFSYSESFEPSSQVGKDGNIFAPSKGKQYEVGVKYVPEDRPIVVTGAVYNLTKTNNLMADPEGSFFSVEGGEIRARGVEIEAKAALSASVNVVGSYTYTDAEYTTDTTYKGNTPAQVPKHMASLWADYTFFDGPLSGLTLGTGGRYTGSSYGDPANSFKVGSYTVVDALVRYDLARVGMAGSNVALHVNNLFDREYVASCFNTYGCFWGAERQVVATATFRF

[6] = target: FhuA ΔC/Δ7L_30N (Escherichia coli, UniProt P06971); assay type: binding, E. coli; details: for rmax: maximum anisotropy at detergent concentrations above the CMC; for rmax / rmin: 200 mM NaCl, 50 mM HEPES, pH 7.4; for rmin: minimum anisotropy, extrapolated for the lowest detergent concentration; for Dr fast: rotational diffusion coefficient under desolvation conditions; for Dr slow: rotational diffusion coefficient under solvation conditions
Sequence of FhuA ΔC/Δ7L_30N (P06971 194-747, stated change not applied): as above

[7] = target: OmpG (Escherichia coli, UniProt P76045, D245C); assay: biochemical; assay type: binding, E. coli; details: for p (Hill coefficient): four-parameter Hill fit; for p (Hill coefficient) / Kd: pH 7.4, 24°C; for rmax: maximum anisotropy at detergent concentrations above the CMC; for Rh max: maximum hydrodynamic radius of the proteomicelle; for Kd: read-out: Kd (apparent dissociation constant), midpoint of dose-dependent dissociation phase; for Dr slow: rotational diffusion coefficient under solvation conditions
Sequence of OmpG (P76045 22-301 D245C): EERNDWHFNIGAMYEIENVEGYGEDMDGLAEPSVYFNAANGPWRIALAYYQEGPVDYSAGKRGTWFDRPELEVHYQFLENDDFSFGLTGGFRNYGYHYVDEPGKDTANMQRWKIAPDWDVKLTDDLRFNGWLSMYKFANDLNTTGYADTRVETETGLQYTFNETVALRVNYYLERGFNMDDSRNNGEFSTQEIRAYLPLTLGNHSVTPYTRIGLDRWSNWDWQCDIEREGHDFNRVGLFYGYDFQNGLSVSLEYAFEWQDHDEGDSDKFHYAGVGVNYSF

[8] = target: FhuA ΔC/Δ5L (Escherichia coli, UniProt P06971, DEL561-566/INS560[…], form not given); assay type: binding, E. coli; details: for q (slope factor or transition steepness): calculated at the midpoint of the dissociation phase; for ΔRh: decrease in hydrodynamic radius as a result of detergent desolvation; for p (Hill coefficient): four-parameter Hill fit; for p (Hill coefficient) / rmax / rmin / Kd: 200 mM NaCl, 50 mM HEPES; for p (Hill coefficient) / Kd: pH 7.4, 24°C; for rmax: maximum anisotropy at detergent concentrations above the CMC; for rmax / rmin: pH 7.4; for Rh max: maximum hydrodynamic radius of the proteomicelle; for rmin: minimum anisotropy, extrapolated for the lowest detergent concentration; for Kd: read-out: Kd (apparent dissociation constant), midpoint of dose-dependent dissociation phase; for Dr fast: rotational diffusion coefficient under desolvation conditions; for ΔG: ΔG = RT ln Kd
Sequence of FhuA ΔC/Δ5L (P06971 194-747, stated change not applied): as the sequence (P06971 194-747, stated change not applied) above

[9] = 200 mM NaCl, 50 mM HEPES, pH 7.4

Structure (SMILES)	rmax [5]	rmin [5]	Dr fast [5]	Dr slow [5]	rmax [6]	rmin [6]	Dr fast [6]	Dr slow [6]	p (Hill coefficient) ([7]; 200 mM NaCl, 50 mM HEPES)	rmax [7, 9]	Rh max [7] [nm]	Kd ([7]; 200 mM NaCl, 50 mM HEPES) [mM]	Dr slow [7]	q (slope factor or transition steepness) [8] [mM⁻¹]	ΔRh [8] [nm]	p (Hill coefficient) [8]	rmax [8]	Rh max [8] [nm]	rmin [8]	Kd [8] [mM]	further results
CCCCCCCCCCCCO[C@@H]1O[C@H](CO)[C@@H](O[C@H]2O[C@H](CO)[C@@H](O)[C@H](O)[C@H]2O)[C@H](O)[C@H]1O [DDM, n-dodecyl-β-D-maltoside]	–	–	–	–	–	–	–	–	–	–	–	–	–	–	–	–	–	–	–	–	rotational diffusion coefficient, Dr fast [1]: ~ 1.3×10^8 s^−1; rmin ([1]; 200 nM protein): 0.095 ± 0.002; Aggregation number, Nagg [2]: ~78–149; apparent Kd relative to the CMC [3]: greater than the CMC; rotational diffusion coefficient, Dr fast [4]: ~ 1.1×10^8 s^−1; rmin ([4]; 200 nM protein): 0.103 ± 0.002
CCCCCCCCO[C@@H]1O[C@H](CO)[C@@H](O)[C@H](O)[C@H]1O [OG, n-octyl-β-D-glucoside]	~0.17	~0.15	~6.6 10^7 s^−1	~5.2 10^7 s^−1	~0.17	~0.15	~6.6 10^7 s^−1	~5.2 10^7 s^−1	4.9 ± 0.5	0.306 ± 0.001	2.4	11 ± 1	1.2 ± 0.1 10^7 s^−1	0.013	0.80 ± 0.02	5.3 ± 0.9	0.291 ± 0.002	2.2	0.162 ± 0.002	13 ± 1	q (slope factor or transition steepness) ([7]; calculated at the midpoint of the dissociation phase): 0.017 mM⁻¹; ΔRh ([7]; decrease in hydrodynamic radius as a result of detergent desolvation): 1.0 ± 0.1 nm; rmin ([7]; minimum anisotropy, extrapolated for the lowest detergent concentration, 200 mM NaCl, 50 mM HEPES, pH 7.4): 0.153 ± 0.002; Dr fast ([7]; rotational diffusion coefficient under desolvation conditions): 6.4 ± 0.1 10^7 s^−1; ΔG ([7]; ΔG = RT ln Kd): -2.7 ± 0.1 kcal/mol; anisotropy signal ([8]; acidic FhuA proteins refolded in detergent): ~ 0.3; Dr fast [8]: 5.8 ± 0.1 10^7 s^−1; Dr slow ([8]; rotational diffusion coefficient under solvation conditions): 1.5 ± 0.1 10^7 s^−1; ΔG [8]: -2.5 ± 0.1 kcal/mol
C[C@H](CCC(=O)NCCC[N+](C)(C)CCCS(=O)(=O)[O-])[C@H]1CC[C@H]2[C@@H]3[C@H](O)C[C@@H]4C[C@H](O)CC[C@]4(C)[C@H]3C[C@H](O)[C@]12C [CHAPS]	~0.17	~0.15	~6.6 10^7 s^−1	~5.2 10^7 s^−1	~0.17	~0.16	~6.0 10^7 s^−1	~5.2 10^7 s^−1	~1.6	0.318 ± 0.002	2.5	< 0.6	1.0 ± 0.1 10^7 s^−1	0.015	0.77 ± 0.18	1.7 ± 0.6	0.292 ± 0.004	2.2	0.172 ± 0.048	3.3 ± 1.8	Dr fast [8]: 1.5 ± 0.1 10^7 s^−1; ΔG [8]: -3.4 ± 0.5 kcal/mol
